According to PMC4710169 (Biomedical chromatography : BMC, 2014):
One block for each compound: values may come before it.

Assays:
[1] = Bench-top stability in mouse plasma and tissue homogenates at 25°C; format: in vitro ADME; details: plasma and most tissue homogenates except for liver
[2] = Homogenization stability in mouse tissues; format: in vitro ADME; details: homogenized
Outline: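 Compound at 324 and 3240 ng/mL injected into equal weights of blank mouse tissue, kept inside the organ. Tissue homogenized in two volumes (v/w) PBS on ice, extracted at once by methanol precipitation and analysed immediately. Analysis by C18 HPLC-DAD at 295 nm. Recovery given as percent of initial concentration.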

[3] = format: in vivo, female nu/nu mice
Outline: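 Nude mice carrying subcutaneous MIAPaCa-2 xenografts (1 × 10^7 cells, left inguinal) were dosed once with 40 mg/kg i.p. when tumours reached 100 mg, n=3 per group. Vehicle was PEG400–EtOH–saline (57.1:14.3:28.6). Retro-orbital plasma and necropsy tissues taken at 0–24 h. Urine and feces collected over 24 h in metabolic cages. Tissues homogenized in PBS, methanol-extracted and measured by HPLC-DAD.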

[4] = system: pancreatic cancer cells; details: ref: our previous studies; cited from earlier work
[5] = Nonspecific binding to container surface; format: physicochemical, mouse
Outline: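 Sequential transfer test. Plasma or tissue homogenate spiked at 324 or 3240 ng/mL was poured, without a pipette, through four identical clean tubes in turn. Solution stood 5–20 min at room temperature in each donor tube for adsorption. 100 μL taken from each tube and measured by the same extraction and HPLC-DAD method.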

[6] = Short- and long-term stability in mouse plasma; format: in vitro ADME; details: for compound remaining intact in mouse plasma: 4°C
Outline: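 Mouse plasma spiked at 324 and 3240 ng/mL, analysed in duplicate. Short-term storage at 37°C (2, 4, 6, 8, 12, 24 h) or 4°C (4, 8, 12, 24 h); long-term storage at −80°C for 2–8 weeks. Samples then methanol-extracted and analysed by HPLC-DAD. Results given as percent of freshly prepared samples.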

[7] = Stock solution stability at room temperature; format: physicochemical; details: room temperature (25°C), 24 h; 324 and 3240 ng/mL
Outline: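 Stock solutions of analyte and internal standard, at 324 and 3240 ng/mL, tested fresh and after storage at 25°C. Tested at 6, 12 and 24 h after preparation, using the same extraction and C18 HPLC-DAD (295 nm) procedure.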

[8] = system: tumor growth; details: 40 mg/kg intraperitoneal; ref: our previous studies; cited from earlier work
[9] = system: mouse plasma proteins; assay: Plasma protein binding by micro-ultrafiltration; format: in vitro ADME; details: 37°C, 1 h
Outline: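 Mouse plasma spiked at 324 and 3240 ng/mL and held at 37°C for 1 h; PBS used as control matrix. Micro-ultrafiltration by centrifugation at 2000g until dry. Filtrate (free, F) and unfiltered solution (total, T) each assayed in triplicate by HPLC, and filter-bound amount (X) also measured. Percent bound = [(T−F−X)/T]×100.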

[10] = Freeze–thaw stability; format: in vitro ADME
Outline: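 Samples at 324 and 3240 ng/mL, run in triplicate. Each cycle was 24 h at −20°C, then unassisted thawing at room temperature, then refreezing; three cycles in total. Samples then extracted with methanol (0.04% formic acid) on ice and analysed by reversed-phase HPLC-DAD at 295 nm. Final concentration expressed as percent of initial.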

[11] = system: hepatic microsomal S9 fractions from CD2F1 mice; assay: S9 metabolism in vitro; format: in vitro ADME; details: mouse S9, 60 min incubation, 37°C
Outline: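 Hepatic S9 fraction from CD2F1 mice, containing phase I and II enzymes and cofactors, incubated with compound. Compound added as a 3240 ng/mL DMSO solution (not final concentration) into cold 100 mM Tris, pH 7.4. Duplicate portions taken at 0, 15, 30, 45 and 60 min and analysed for intact compound by HPLC, against a no-S9 control.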

[12] = female, nu/nu, mouse, plasma, intraperitoneal, 40 mg/kg

- bench-top stability [1]: relatively stable
- recovery at 324 ng/mL ([2]; blank brain tissue): 91.3 ± 0.98%
- recovery at 3240 ng/mL ([2]; blank brain tissue): 101 ± 1.45%
- recovery at 324 ng/mL ([2]; blank heart tissue): 81.8 ± 4.47%
- recovery at 3240 ng/mL ([2]; blank heart tissue): 86.6 ± 1.39%
- recovery at 324 ng/mL ([2]; blank kidney tissue): 82.5 ± 2.6%
- recovery at 3240 ng/mL ([2]; blank kidney tissue): 87.8 ± 1.36%
- recovery at 324 ng/mL ([2]; blank liver tissue): 86.7 ± 1.36%
- recovery at 3240 ng/mL ([2]; blank liver tissue): 89.22 ± 0.77%
- recovery at 324 ng/mL ([2]; blank lung tissue): 89 ± 1.57%
- recovery at 3240 ng/mL ([2]; blank lung tissue): 93.3 ± 1.02%
- recovery at 324 ng/mL ([2]; blank muscle tissue): 97.18 ± 0.9%
- recovery at 3240 ng/mL ([2]; blank muscle tissue): 97.5 ± 1.47%
- recovery at 324 ng/mL ([2]; blank spleen tissue): 93 ± 5.2%
- recovery at 3240 ng/mL ([2]; blank spleen tissue): 99.7 ± 1.15%
- recovery at 324 ng/mL ([2]; blank tumor tissue): 99.61 ± 0.79%
- recovery at 3240 ng/mL ([2]; blank tumor tissue): 99.12 ± 0.19%
- concentration in plasma ([3]; 40 mg/kg i.p. single dose, 6 h): undetectable
- detection in tumor tissue ([3]; 40 mg/kg i.p., 24 h after administration, low concentrations): could be detected
- excretion of parent compound in urine and feces ([3]; 40 mg/kg i.p., 24 h collection, data not shown): minimally excreted
- half-life in plasma ([3]; 40 mg/kg i.p., tumor-bearing nude mice): short half-life
- concentration at 10 min [3, 12]: ~3000 ng/mL
- concentration at 4 h [3, 12]: 200 ng/mL
- Recovery (%) ± SD (%), nonspecific binding ([5]; Brain, 324 ng/mL): 96.29 ± 2.54%
- Recovery (%) ± SD (%), nonspecific binding ([5]; Brain, 3240 ng/mL): 100.58 ± 0.81%
- Recovery (%) ± SD (%), nonspecific binding ([5]; Heart, 324 ng/mL): 100.41 ± 0.27%
- Recovery (%) ± SD (%), nonspecific binding ([5]; Heart, 3240 ng/mL): 98.82 ± 0.38%
- Recovery (%) ± SD (%), nonspecific binding ([5]; Kidney, 324 ng/mL): 99.88 ± 3.11%
- Recovery (%) ± SD (%), nonspecific binding ([5]; Kidney, 3240 ng/mL): 97.13 ± 1.04%
- Recovery (%) ± SD (%), nonspecific binding ([5]; Liver, 324 ng/mL): 104.91 ± 6.65%
- Recovery (%) ± SD (%), nonspecific binding ([5]; Liver, 3240 ng/mL): 99.69 ± 1.38%
- Recovery (%) ± SD (%), nonspecific binding ([5]; Lungs, 324 ng/mL): 96.64 ± 2.24%
- Recovery (%) ± SD (%), nonspecific binding ([5]; Lungs, 3240 ng/mL): 99.99 ± 0.21%
- Recovery (%) ± SD (%), nonspecific binding ([5]; Muscle, 324 ng/mL): 101.12 ± 2.33%
- Recovery (%) ± SD (%), nonspecific binding ([5]; Muscle, 3240 ng/mL): 99.19 ± 1.01%
- Recovery (%) ± SD (%), nonspecific binding ([5]; Plasma, 324 ng/mL): 98.95 ± 1.49%
- Recovery (%) ± SD (%), nonspecific binding ([5]; Plasma, 3240 ng/mL): 100.49 ± 0.04%
- Recovery (%) ± SD (%), nonspecific binding ([5]; Spleen, 324 ng/mL): 99.54 ± 2.10%
- Recovery (%) ± SD (%), nonspecific binding ([5]; Spleen, 3240 ng/mL): 99.99 ± 0.22%
- Recovery (%) ± SD (%), nonspecific binding ([5]; Tumor, 324 ng/mL): 96.84 ± 2.30%
- Recovery (%) ± SD (%), nonspecific binding ([5]; Tumor, 3240 ng/mL): 99.20 ± 0.57%
- compound remaining intact in mouse plasma ([6]; 24 h, 324 ng/mL): 95.9%
- compound remaining intact in mouse plasma ([6]; 24 h, 3240 ng/mL): 94.3%
- compound remaining in mouse plasma ([6]; 37°C, 24 h, both 324 and 3240 ng/mL): more than 77%
- compound remaining in mouse plasma ([6]; −80°C, 8 weeks, 324 ng/mL): 95.7%
- compound remaining in mouse plasma ([6]; −80°C, 8 weeks, 3240 ng/mL): 98.7%
- stock solution stability [7]: unchanged
- bound to proteins in mouse plasma ([9]; 324 ng/mL): 57.23%
- bound to proteins in mouse plasma ([9]; 3240 ng/mL): 62.61%
- percentage of remaining concentration after three freeze–thaw cycles ([10]; 324 ng/mL): 98.24 ± 0.69%
- percentage of remaining concentration after three freeze–thaw cycles ([10]; 3240 ng/mL): 97.44 ± 1.53%
- compound metabolized by phase II components [11]: 18.8%
SMILES: COc1ccc2[nH]c3c(-c4cccc5ccccc45)nccc3c2c1 [SP-141, 6-methoxy-1-(naphthalen-1-yl)-9H-pyrido[3,4-b]indole]
- order of highest overall concentrations in tissues ([3]; 40 mg/kg i.p. single dose): spleen > lungs > liver > kidney > brain > tumor > muscle > heart
- effective level against pancreatic cancer cells in vitro [4]: submicromolar
- effect on tumor growth in vivo [8]: suppresses the tumor growth
- host toxicity in vivo [8]: no significant host toxicity

- stock solution stability [7]: unchanged
SMILES: COc1ccc2c(c1)[nH]c1c(-c3ccc4ccccc4c3)nccc12 [SP-157, 7-methoxy-1-(naphthalen-2-yl)-9H-pyrido[3,4-b]indole, reference compound]
